Consider one molecule from ChEMBL document CHEMBL1909525, “Synthesis and anticonvulsant activity of novel 2,6-diketopiperazine derivatives. Part 1: perhydropyrrole[1,2-a]pyrazines” (Eur J Med Chem, 2011).

Each structure is given as a SMILES string. Activity calls are given as the source filed them. No cut-off for these calls is given here. Some results are limits rather than exact numbers.

For data set [1], the system named is Mus musculus. Put plainly: Neurotoxicity in albino Carworth Farms No.1 mouse assessed as motor impairment at 30 mg/kg, ip after 0.5 hrs by rotarod test. In kind it is toxicity, organism-based. Set-up: dose 30 mg/kg, route intraperitoneal. The note with it: in vivo. In outline: (§1)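 Rotorod neurotoxicity in mice at 6 r.p.m. Compound given i.p. (30, 100, 300 mg/kg) in 0.5% methylcellulose; tested at 30 min and 4 h. Impairment is inability to keep equilibrium on the rod for a given time; scored as impaired/tested.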

Data set [2] relates to Mus musculus. The data set can be described thus: Anticonvulsant activity in albino Carworth Farms No.1 mouse assessed as protection against electric-current for 3 secs-induced seizure at 100 mg/kg, ip after 0.25 hrs by 6Hz minimal clonic seizure test. In kind it is functional, organism-based. On the set-up: dose 100 mg/kg. The procedure, abridged: (§2)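 6 Hz psychomotor seizure test in mice. Compound given i.p. as a suspension in 0.5% methylcellulose. Corneal stimulation at 32 mA, 0.2-ms monopolar rectangular pulses at 6 Hz for 3 s, from a constant-current device. Tests run 0.25–4 h after dosing. A mouse counted as protected if it resumed normal exploratory behaviour within 10 s; scored as protected/tested.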

The subject of data set [3] is Mus musculus. Put plainly: Anticonvulsant activity in albino Carworth Farms No.1 mouse assessed as protection against subcutaneous metrazol-induced seizure at 30 mg/kg, ip after 0.5 hrs. On the set-up: dose 30 mg/kg. In kind it is functional, organism-based. The procedure, abridged: (§3)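 Mouse scMET test. Compound given i.p. (30, 100 or 300 mg/kg) in 0.5% methylcellulose. Pentylenetetrazole 85 mg/kg (CD97) given s.c. at 0.5 or 4 h, then mice observed for 30 min. Protection is absence of clonic spasms; scored as protected/tested.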

In data set [4] the test system is Mus musculus. The data set can be described thus: Anticonvulsant activity in albino Carworth Farms No.1 mouse assessed as protection against subcutaneous metrazol-induced seizure at 100 mg/kg, ip after 0.5 hrs. It counts as functional, organism-based. On the set-up: dose 100 mg/kg. The procedure, abridged: as §3
For data set [5], the system named is Mus musculus. Put plainly: Anticonvulsant activity in albino Carworth Farms No.1 mouse assessed as protection against subcutaneous metrazol-induced seizure at 300 mg/kg, ip after 4 hrs. In kind it is functional, organism-based. Set-up: dose 300 mg/kg. In outline:
as §3

The subject of data set [6] is Mus musculus. The data set can be described thus: Anticonvulsant activity in albino Carworth Farms No.1 mouse assessed as protection against electric-current for 3 secs-induced seizure at 100 mg/kg, ip after 4 hrs by 6Hz minimal clonic seizure test. In kind it is functional, organism-based. On the set-up: dose 100 mg/kg. The procedure, abridged:
as §2

Data set [7] has as its system Mus musculus. The data set can be described thus: Anticonvulsant activity in albino Carworth Farms No.1 mouse assessed as protection against electric-current for 3 secs-induced seizure at 75 mg/kg, ip after 0.5 hrs by 6Hz minimal clonic seizure test. In kind it is functional, organism-based. Set-up: dose 75 mg/kg. In outline:
as §2

Data set [8] relates to Mus musculus. Put plainly: Anticonvulsant activity in albino Carworth Farms No.1 mouse assessed as protection against electric-current for 3 secs-induced seizure at 75 mg/kg, ip after 1 hr by 6Hz minimal clonic seizure test. It counts as functional, organism-based. On the set-up: dose 75 mg/kg. The procedure, abridged: as §2
In data set [9] the test system is Mus musculus. The data set can be described thus: Anticonvulsant activity in albino Carworth Farms No.1 mouse assessed as protection against electric-current for 3 secs-induced seizure at 75 mg/kg, ip after 2 hrs by 6Hz minimal clonic seizure test. On the set-up: dose 75 mg/kg. It counts as functional, organism-based. The procedure, abridged:
as §2

Data set [10] has as its system Mus musculus. Put plainly: Anticonvulsant activity in albino Carworth Farms No.1 mouse assessed as protection against electric-current for 3 secs-induced seizure at 75 mg/kg, ip after 4 hrs by 6Hz minimal clonic seizure test. On the set-up: dose 75 mg/kg. It counts as functional, organism-based. The procedure, abridged:
as §2

In data set [11] the test system is Mus musculus. Put plainly: Anticonvulsant activity in ip dosed albino Carworth Farms No.1 mouse assessed as protection against subcutaneous metrazol-induced seizure after 0.25 hrs. It counts as functional. The note with it: albino Carworth Farms No.1, 0.25 h. The procedure, abridged:
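Mouse quantification at the time of peak effect, compound given i.p. in 0.5% methylcellulose. Groups of at least eight mice received varied doses until at least two points fell between 100 and 0% response. ED50 (MES, scMET) and TD50 (rotorod) with 95% CI by probit analysis (Finney). PI = TD50/ED50 MES.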

The subject of data set [12] is Rattus norvegicus. The data set can be described thus: Anticonvulsant activity in po dosed albino Sprague-Dawley rat assessed as protection against maximal electroshock-induced seizure after 0.25 hrs. In kind it is functional. In outline:
(§4)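 Rats dosed orally, compound in 0.5% methylcellulose. MES at 150 mA, 60 Hz, 0.2 s; scMET with pentylenetetrazole 70 mg/kg s.c. plus 30 min observation; rotorod for toxicity.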

A short description of data set [13]: Neurotoxicity in po dosed albino Sprague-Dawley rat assessed as motor impairment after 0.25 hrs by rotarod test. It counts as toxicity, organism-based. The note with it: in vivo. In outline:
as §4

Data set [14] deals with Rattus norvegicus. Put plainly: Anticonvulsant activity in albino Sprague-Dawley rat assessed as protection against pilocarpine-induced status epilepticus at 65 mg/kg, ip measured after time from first stage 3 seizures. It counts as functional, organism-based. On the set-up: dose 65 mg/kg. In outline:
(§5)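 Male albino Sprague-Dawley rats, 150–180 g. Compound given i.p., then a challenge dose of pilocarpine at 0 min or at 30 min. Outcome scored as protection or no protection from seizures (protected/tested), with body weight change recorded.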

Data set [15] concerns Rattus norvegicus. Put plainly: Toxicity in albino Sprague-Dawley rat pilocarpine-induced status epilepticus model assessed as change in body weight in protected rat at 65 mg/kg, ip measured after 24 hrs of time from first stage 3 seizures. It counts as organism-based. On the set-up: dose 65 mg/kg, route intraperitoneal. The settings on record: in vivo. The procedure, abridged: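 Male albino Sprague-Dawley rats (150–180 g) received compound i.p., then a pilocarpine challenge immediately (0 min) or 30 min after treatment. The outcome was protection or no protection from seizures, scored as number protected/number tested. Average body weight change (g) ± S.E.M. was reported separately for protected and non-protected rats.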

The species entered for data set [16] is Rattus norvegicus. Put plainly: Activation of voltage-gated sodium channel in Wistar rat cerebral prefrontal coronal slices assessed as increase of 0.1 Hz current-induced current amplitude at 10 uM after 5 mins by whole cell voltage clamp method. The procedure, abridged:
(§6)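 Whole-cell voltage clamp on mechanically dispersed mPFC cells from coronal prefrontal slices of 3-week-old male Wistar rats. Bath: TEA-OH 90, NaCl 30, HEPES 10, MgCl2 2, CaCl2 2, glucose 15 mM, pH 7.4. Na+ currents evoked at 0.1 Hz by a step to -20 mV (30 ms) after a -100 mV prepulse (1000 ms). Amplitude compared before and after 5 min compound application; n = 3.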

The species named for data set [17] is Rattus norvegicus. The data set can be described thus: Inhibition of voltage-gated sodium channel in Wistar rat cerebral prefrontal coronal slices assessed as decrease of […] current-induced current amplitude at 10 uM after 5 mins by whole cell voltage clamp method (reference value: 4.2%). On the set-up: scale not given: the % may be the effect or the level left.

For data set [18], the species on record is Rattus norvegicus. Put plainly: Inhibition of voltage-gated sodium channel in Wistar rat cerebral prefrontal coronal slices assessed as decrease of […] current-induced current amplitude at 100 uM after 5 mins by whole cell voltage clamp method (reference value: 8 +/- 2.3%). Set-up: scale not given: the % may be the effect or the level left.
In data set [19] the test system is Mus musculus. Put plainly: Anticonvulsant activity in albino Carworth Farms No.1 mouse assessed as protection against maximal electroshock-induced seizure at 300 mg/kg, ip after 0.5 hrs. It counts as functional, organism-based. Set-up: dose 300 mg/kg. The procedure, abridged:
(§7)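 Mouse MES test with compound given i.p. (30, 100 or 300 mg/kg) in 0.5% methylcellulose; tested at 0.5 and 4 h. Corneal stimulus of 50 mA at 60 Hz for 0.2 s, electrodes primed with 0.5% butacaine in 0.9% NaCl. Protection is abolition of hindlimb tonic extension; scored as protected/tested.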

The subject of data set [20] is Mus musculus. The data set can be described thus: Anticonvulsant activity in albino Carworth Farms No.1 mouse assessed as protection against maximal electroshock-induced seizure at 300 mg/kg, ip after 4 hrs. It counts as functional, organism-based. On the set-up: dose 300 mg/kg. The procedure, abridged: as §7
For data set [21], the species on record is Rattus norvegicus. The data set can be described thus: Inhibition of voltage-gated sodium channel in Wistar rat cerebral prefrontal coronal slices assessed as decrease of 0.1 Hz current-induced current amplitude at 10 to 100 uM after 5 mins by whole cell voltage clamp method. The procedure, abridged: as §6
Data set [22] deals with Mus musculus. Put plainly: Neurotoxicity in albino Carworth Farms No.1 mouse assessed as motor impairment at 30 mg/kg, ip after 4 hrs by rotarod test. It counts as toxicity, organism-based. On the set-up: dose 30 mg/kg, route intraperitoneal. The note with it: in vivo. The procedure, abridged:
as §1

In data set [23] the test system is Rattus norvegicus. The data set can be described thus: Anticonvulsant activity in albino Sprague-Dawley rat assessed as protection against pilocarpine-induced status epilepticus at 130 mg/kg, ip measured after time from first stage 3 seizures. In kind it is functional, organism-based. Set-up: dose 130 mg/kg. In outline:
as §5

As to `O=C1NC(=O)[C@@H]2CCCN2[C@H]1c1ccccc1`, the Activity entry in data set [1] is “Non-toxic”; in data set [15] it was 4.4 g; in [16], 3%; in data set [17], 5.3%; in data set [18], 14.1%; in [22], “Non-toxic”. Also, the outcome in [2], in [7], in [14] and in data set [23] was Active. Besides, the result in data set [3], in data set [4], in [5], in data set [6], in [8] and in data set [9] was inactive. For the same molecule, the outcome in data set [10], in data set [19] and in data set [20] was inactive. The ED50 was determined as 87.9 mg/kg in data set [11] and 39.7 mg/kg in data set [12]. In addition, the TD50 at 0.25 h in data set [13] was more than 500 mg/kg. The inhibition result in [21] was “inactive”.
